Assay [1] has as its target T1, Endothelin-1 receptor (Homo sapiens) (UniProt P25101).
T1 sequence (whole entry): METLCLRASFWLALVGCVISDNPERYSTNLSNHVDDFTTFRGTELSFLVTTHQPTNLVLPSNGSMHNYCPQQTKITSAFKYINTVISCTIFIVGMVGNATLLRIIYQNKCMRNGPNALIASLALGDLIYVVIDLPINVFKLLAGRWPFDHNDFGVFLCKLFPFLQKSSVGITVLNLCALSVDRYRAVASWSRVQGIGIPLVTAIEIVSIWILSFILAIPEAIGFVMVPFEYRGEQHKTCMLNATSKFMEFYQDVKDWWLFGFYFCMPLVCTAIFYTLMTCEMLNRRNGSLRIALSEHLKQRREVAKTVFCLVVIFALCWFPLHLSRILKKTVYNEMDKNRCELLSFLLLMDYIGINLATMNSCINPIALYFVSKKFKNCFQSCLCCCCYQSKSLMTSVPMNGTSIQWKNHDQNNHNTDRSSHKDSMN
The assay can be described thus: Displacement of [3H]BQ-123 from human ETA receptor in human SK-N-MC cells at 100 ug/ml after 60 mins by scintillation counting. It is filed as cell-based. Put shortly: (§1)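 Confluent human neuroblastoma SK-N-MC cells, which naturally express ETA, were PBS-washed and held 15 min at room temperature in DMEM with 0.1% BSA. […] Preincubation and incubation were 30 min each at 37 °C. Cells were then put on ice, washed, lysed in 1 M NaOH for 30 min and counted by scintillation. Results are % of specific binding.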
(Loss of bound radioactivity is the signal in a displacement assay; it reports binding, not function.)

The target in assay [2] is T1, Endothelin-1 receptor (Homo sapiens). The experiment in a line: Displacement of [3H]BQ-123 from human ETA receptor in human SK-N-MC cells at 10 ug/ml after 60 mins by scintillation counting. It counts as cell-based. Put shortly: as §1
Assay [3] deals with T2, Neuropeptide Y receptor type 1 (Homo sapiens) (UniProt P25929).
T2 sequence (whole entry): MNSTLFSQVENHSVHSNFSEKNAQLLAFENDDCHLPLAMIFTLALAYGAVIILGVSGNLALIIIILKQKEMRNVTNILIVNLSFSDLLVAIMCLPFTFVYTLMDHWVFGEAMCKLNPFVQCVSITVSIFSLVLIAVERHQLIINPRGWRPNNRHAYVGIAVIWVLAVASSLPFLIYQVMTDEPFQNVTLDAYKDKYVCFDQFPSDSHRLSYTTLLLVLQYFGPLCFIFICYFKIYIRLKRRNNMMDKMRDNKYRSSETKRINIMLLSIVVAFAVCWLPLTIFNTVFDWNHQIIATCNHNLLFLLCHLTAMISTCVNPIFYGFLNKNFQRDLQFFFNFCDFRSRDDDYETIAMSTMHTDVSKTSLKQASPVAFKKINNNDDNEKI
The experiment in a line: Displacement of [3H]NPY from neuropeptide Y1 receptor in human SK-N-MC cells at 100 ug/ml after 60 mins by scintillation counting. It counts as cell-based. Put shortly:
(§2)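 SK-N-MC neuroblastoma cells, which natively express Y1, were grown to confluence, PBS-washed and equilibrated 15 min at room temperature in DMEM with 0.5% BSA. […] Steps were 30 min each at 37 °C, followed by ice, PBS wash, 1 M NaOH lysis for 30 min and scintillation counting. Results are % specific binding.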

In assay [4] the target is T2, Neuropeptide Y receptor type 1 (Homo sapiens). The assay can be described thus: Displacement of [3H]NPY from neuropeptide Y1 receptor in human SK-N-MC cells at 10 ug/ml after 60 mins by scintillation counting. It is filed as cell-based. A digest of the protocol: as §2
In assay [5] the test system is Plasmodium falciparum. The experiment in a line: Antimalarial activity against Plasmodium falciparum D6 after 24 hrs by microtiter plate assay. It counts as functional, organism-based. The conditions noted are these: D6, 24 h.
Assay [6] concerns Plasmodium falciparum. The experiment in a line: Antimalarial activity against Plasmodium falciparum W2 after 24 hrs by microtiter plate assay. It is filed as functional, organism-based. As to conditions: W2, 24 h.

≈ marks a conversion by molar mass, not a printed value.

`CN(C)CCc1c[nH]c2cc(Br)c(Br)cc12`: the Activity in assay [1] was 62%; in assay [2] it was 100%; in assay [3] it was 17%; in assay [4], 100%.

One may read the IC50 as the midpoint of a concentration-inhibition curve. Low readings indicate inhibition by little substance, high ones a need for much substance. Take `C/C=C1\NC(=O)[C@H](Cc2ccccc2)NC(=O)[C@@H](C(C)C)NC(=O)[C@@H]([C@@H](C)CC)NC(=O)[C@H](NC(=O)[C@H](NC(=O)[C@H](CCCN)NC(=O)[C@H]2CCCN2C(=O)[C@H](NC(=O)[C@@H](NC(=O)[C@@H](NC(=O)[C@H](NC(=O)CCCC(C)(C)O)C(C)C)[C@@H](C)O)C(C)C)C(C)C)[C@@H](C)CC)[C@H](C)OC(=O)[C@H](C(C)C)NC1=O`: the IC50 was 1.5 µg/mL (≈ 1 µM) in assay [5] and 1.2 µg/mL (≈ 0.803 µM) in assay [6].

Take `Nc1nc([C@H]2[C@H](CNC(=O)c3cc(Br)c[nH]3)[C@@H](CNC(=O)c3cc(Br)c[nH]3)[C@@H]2c2c[nH]c(N)n2)c[nH]1`: the Activity amounted to 80% in assay [1], 100% in assay [2], 12% in assay [3] and 95% in assay [4].

In the case of `CC/C=C/C(CC)CCC[C@@]1(CC)C[C@H](CC)[C@H](CC(=O)OC)OO1` (stereo partly specified), the Activity in assay [1] is 88%; in assay [2], 100%; in assay [3], 100%; in assay [4], 100%.

`Nc1ncc(C2=CCNC(=O)c3[nH]c(Br)c(Br)c32)[nH]1`: the Activity in assay [1] is 68%; in assay [2] it was 78%; in assay [3] it was 81%; in assay [4], 100%.

As to `CC(=O)OC(C)C(OC(C)=O)C(CCCCCCCCCCCCC1=CC(C)OC1=O)C(=O)O` (stereo unspecified), the Activity was 79% in assay [1], 98% in assay [2], 86% in assay [3] and 100% in assay [4].

For the molecule `CC(C)C[C@H]1NC(=O)[C@@H](Cc2ccccc2)NC(=O)[C@@H](CC(C)C)NC(=O)[C@H](NC(=O)[C@@H](Cc2ccccc2)NC(=O)C(C)C)[C@H](C)OC(=O)[C@H](CO)NC(=O)[C@@H]([C@H](C)O)NC1=O`, the Activity in assay [1] worked out at 96%; in assay [2] it was 99%; in assay [3], 18%; in assay [4], 100%.

With `O=C1C2=C(C3=NCCc4c[nH]c1c43)C1(C=C(Br)C(O)C(Br)=C1)CCN2` (stereo unspecified), the Activity turned out to be 100% in assay [1], 100% in assay [2], 29% in assay [3] and 82% in assay [4].

Regarding `CC/C=C/C(CC)CCC[C@@]1(CC)C[C@H](CC)[C@H](CC(=O)O)OO1` (stereo partly specified), the Activity is 68% in assay [1], 100% in assay [2], 56% in assay [3] and 100% in assay [4].

As for `N=C(NCCCCCCNC(=N)NC(=N)Nc1ccc(Cl)cc1)NC(=N)Nc1ccc(Cl)cc1`, the Activity in assay [1] was found to be 79%; in assay [2], 100%; in assay [3] it was 81%; in assay [4], 100%.

As for `CN(C)CCc1c[nH]c2ccc(Br)cc12`, the Activity turned out to be 89% in assay [1], 97% in assay [2], 76% in assay [3] and 100% in assay [4].

Regarding `O=C1C[C@H]2S[C@H]3C[C@]2(C=C1Br)C1=C(N3)C(=O)c2[nH]cc3c2C1=NCC3`, the Activity in assay [1] was 79%; in assay [2] it was 100%; in assay [3] it was 40%; in assay [4], 90%.
